Experimental data pooled from the literature.
HRH1: Histamine H1 receptor (HRH1, Homo sapiens, UniProt P35367)
CHRM4: Muscarinic acetylcholine receptor M4 (CHRM4, Homo sapiens, UniProt P08173)

SMILES | target | assay | setting | endpoint | value
CC(C)(COP(=O)(O)OP(=O)(O)OC[C@H]1O[C@@H](n2cnc3c(N)ncnc32)[C@H](O)[C@@H]1OP(=O)(O)O)[C@@H](O)C(=O)NCCC(=O)NCCSC(=O)c1ccccc1N | pqsD (Pseudomonas aeruginosa, UniProt P20582, C113A) | binding, ITC | – | Kd | ~57 µM
O=C(Nc1cccc(-c2ccn3c(CC4CC4)nnc3c2C(F)(F)F)c1)c1ccc(S(=O)(=O)F)cc1 | Metabotropic glutamate receptor 1 (GRM1, Homo sapiens, UniProt Q13255) | calcium signal, agonist | – | EC50 | > 50.1 µM
Nc1cccc2cc3ccccc3cc12 | Ferritin light chain (FTL, Equus caballus, UniProt P02791) | binding, fluorescence | – | Kd | 9 µM
OC(c1ccc(F)cc1)C(F)(F)CCN1CCC(O)(c2ccc(Cl)cc2)CC1 (racemic) | HRH1 | cell-free assay, radioligand | – | Ki | 0.408 µM
CCCCC/C=C\C/C=C\C/C=C\C/C=C\CCCC(=O)OCCN | Cytochrome P450 2J2 (CYP2J2, Homo sapiens, UniProt P51589) | binding, absorbance | – | Kd | 14 µM
Cc1cc(N2CCNCC2)nc2ccccc12 | CHRM4 | ligand displacement, radioligand | cell membranes | Ki | > 63.1 µM
CC[C@H](C)[C@H](NC(=O)[C@H](CS)NC(=O)[C@H](CCC(N)=O)NC(=O)[C@H](CC(C)C)NC(=O)[C@H](CCCCN)NC(=O)[C@H](CCCNC(=N)N)NC(=O)[C@H](C)NC(=O)[C@@H](NC(=O)[C@H](CCC(N)=O)NC(=O)[C@@H](NC(=O)[C@H](CCC(=O)O)NC(=O)[C@H](C)NC(=O)[C@H](CCC(N)=O)NC(=O)[C@H](Cc1c[nH]cn1)NC(=S)Nc1ccc2c(c1)C(=O)OC21c2ccc(O)cc2Oc2cc(O)ccc21)C(C)C)[C@@H](C)CC)C(=O)N[C@@H](C)C(=O)N[C@@H](CC(=O)O)C(=O)N[C@@H](CCC(N)=O)C(=O)N[C@@H](Cc1ccccc1)C(=O)N[C@@H](Cc1c[nH]cn1)C(=O)N[C@@H](CCCNC(=N)N)C(=O)N[C@@H](CC(C)C)C(=O)N[C@@H](Cc1c[nH]cn1)C(=O)N[C@H](C(=O)N[C@@H](CCC(N)=O)C(=O)N[C@@H](CCC(N)=O)C(=O)O)C(C)C | Induced myeloid leukemia cell differentiation protein Mcl-1 (MCL1, Homo sapiens, UniProt Q07820, R263A) | cell-free assay, FP | – | Kd | 49 µM
Fc1ccc([C@@H]2CCNC[C@H]2COc2ccc3c(c2)OCO3)cc1 | Beta-1 adrenergic receptor (ADRB1, Homo sapiens, UniProt P08588) | ligand displacement, radioligand | – | Ki | 10 µM
N[C@@H](CCP(=O)(O)O)C(=O)O | Metabotropic glutamate receptor 4 (GRM4, Homo sapiens, UniProt Q14833) | calcium signal, agonist | – | EC50 | 0.151 µM
CSCC[C@H](NC(=O)[C@@H](NC(=O)[C@@H](N)Cc1ccc(O)cc1)C(C)C)C(=O)NCC(=O)N[C@@H](Cc1c[nH]cn1)C(=O)O | Melanocortin receptor 5 (Mus musculus, UniProt P41149) | reporter gene, agonist | – | EC50 | 26.8 µM
CC[C@H](C)[C@H](NC(=O)[C@H](CCCNC(=N)N)NC(=O)[C@H](CC(C)C)NC(=O)[C@@H](N)Cc1ccccc1)C(=O)N[C@@H](CCCNC(=N)N)C(=O)N1CCC[C@H]1C(=O)N[C@@H](CCCCN)C(=O)O | HRH1 | cell-free assay, radioligand | – | Ki | > 10 µM
CNc1nc2cc(OCCCCN3CCN(c4cccc(Cl)c4Cl)CC3)ccc2s1 | HRH1 | ligand displacement, radioligand | – | Ki | 0.056 µM
CC(C)C[C@H](NC(=O)[C@H](CCCCN)NC(=O)[C@@H]1CCCN1C(=O)[C@@H](N)CCCNC(=N)N)C(=O)N[C@@H](CCCCN)C(=O)O | HRH1 | cell-free assay, radioligand | – | Ki | > 10 µM
c1cc(N2CCNCC2)c2cc[nH]c2c1 | CHRM4 | ligand displacement, radioligand | cell membranes | Ki | > 63.1 µM
NC(N)=NCCC[C@H](NC(=O)OCc1ccccc1)C(=O)O | Serine protease 1 (PRSS1, Bos taurus, UniProt P00760) | enzyme activity, inhibitor, absorbance | pH 7.2 | Ki | 1230 µM
